# Source: PubChem (several laboratories)
# M18AAP inhibitor = PfM18AAP inhibitors, malaria aminopeptidase, primary screen, biochemical, QFRET, recombinant enzyme | H-Glu-NHMec fluorogenic cleavage | inhibition, % at 7.35 µM | actives 1.2% (n = 290,000) | AID 1822, 2009;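 active means inhibition above the campaign mean inhibition over all tested compounds plus 3 SD, cut at about 28% in these data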;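 further: 0% = plate median of test compound wells and 100% = 2 mM ZnCl2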
# ZTA counter = counter-screen for EBNA-1 inhibitors: inhibitors of Epstein-Barr virus ZTA; P03206; ZTA-DNA binding, fluorescence polarization; inhibition, % at 11 µM; actives 0.15% (n = 320,000); AID 2234; in the data active means inhibition above about 33%
# Apaf-1 inh = inhibitors of human Apaf-1 apoptosome, primary screen, biochemical, DEVD-Rh110 fluorescence, uHTS; Apoptotic protease-activating factor 1 (Homo sapiens), O14727; reconstituted apoptosome caspase-3 activity; inhibition, % at 20 µM; actives 0.71% (n = 330,000); AID 489030, 2010; active means inhibition of at least 40% at 20 µM;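 further: plate controls were DMSO wells for no effect and DEVD-CHO caspase inhibitor wells for full effect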
#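 Material: reconstituted apoptosome with Apaf-1, cytochrome c, caspase-9, procaspase-3, dATP / Buffer or medium: pH 7.5 Hepes buffer with CHAPS, BSA, DTT / Also added: cytochrome c with DEVD-Rh110 / Schedule: compound with Apaf-1, dATP, procaspase-3 30 min, then 50 min reaction, room temperature / Technique: rhodamine 110 fluorescence at Ex 480/Em 540 nm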
# PfGluPho inh = PfG6PD enzyme inhibitors, primary screen, biochemical, fluorescence intensity, uHTS | glucose-6-phosphate dehydrogenase-6-phosphogluconolactonase (Plasmodium falciparum 3D7) | PfGluPho enzyme, NADPH resazurin-diaphorase fluorescence | inhibition, % at 20 µM | actives 0.78% (n = 350,000);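 active means inhibition reaching at least a set limit at 20 µM in the primary screen, cut at about 59% in these data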;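 further: 0% = DMSO wells with substrate and 100% = DMSO wells lacking glucose-6-phosphate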
# EBNA-1 inhibitor = EBNA-1 DNA-binding inhibitors, primary screen, biochemical, fluorescence polarization; inhibition, % at 14.8 µM; actives 0.34% (n = 300,000); AID 1950, 2009; in the data active means inhibition above about 28%
# UBC13 inh = UBC13 polyubiquitin chain formation inhibitors, primary screen, biochemical, TR-FRET, uHTS. Ubiquitin-conjugating enzyme E2 N (Homo sapiens), P61088. inhibition, % at 20 µM. actives 0.47% (n = 330,000); in the data active means inhibition above about 45%, passing the limit was not always enough
# The depositor's hits bear a star; / = no result given. Rows were chosen to be rich in hits. Some 2.9% of all compounds tested hit in one or more screens of this group.
SMILES,M18AAP inhibitor,ZTA counter,Apaf-1 inh,PfGluPho inh,EBNA-1 inhibitor,UBC13 inh
C#CCOCCOCCOCCNc1nc(N2CCN(C(=O)C(Cc3cc4ccccc4[nH]3)n3cc(C(N)C(C)CC)nn3)CC2)nc(N2CCN(C(=O)C(Cc3cc4ccccc4[nH]3)n3cc(C(N)C(C)CC)nn3)CC2)n1 (stereo unspecified),-14.9,14.3,37.3,61.4*,-3.5,93.7*
Cc1ccc(/C=C(\NC(=O)c2ccccc2)C(=O)N2CCCC2C(=O)O)cc1 (stereo unspecified),-4.7,-3.4,3.9,17.6,-0.5,-1.0
Cc1ccc(C=Nc2cccnc2N)cc1,13.3,-5.0,8.6,7.2,1.3,-5.0
O=c1cc2oc3cc(O)c(O)cc3c(-c3ccccc3O)c-2cc1O,43.8*,/,/,12.6,/,/
C#CCOCCOCCOCCNc1nc(N2CCN(C(=O)[C@H]([C@@H](C)CC)n3cc([C@@H](N)CC(C)C)nn3)CC2)nc(N2CCN(C(=O)[C@H](Cc3cc4ccccc4[nH]3)n3cc([C@@H](N)C(C)CC)nn3)CC2)n1 (stereo partly specified),/,/,29.9,/,/,80.8*
O=C(/C(=C/c1ccccc1)n1cncn1)c1ccc(Cl)cc1Cl,54.1*,3.5,10.3,5.6,5.8,8.1
C=CCCCCCCCC(=O)OC,-3.6,9.2,-7.4,-9.7,0.8,9.2
COc1cccc(/C=N/NC(=S)Nc2cccc(C(=O)O)c2)c1O,38.2*,-2.1,-7.0,-59.2,-0.5,3.7
CC1OC(CC(=O)O)CC2=C1C(=O)c1c(O)cccc1C2=O (stereo unspecified),/,/,/,130.7*,/,/
O=C(CC1SC2=NCCN2C1=O)Nc1ccc(Br)cc1 (stereo unspecified),-1.9,4.0,-0.5,-2.0,-9.9,-11.3
COc1ccccc1-n1c(SC)nc2c(sc(=S)n2-c2ccccc2)c1=O,2.7,/,10.1,-5.2,/,5.8
COc1ccc(OC)c(-c2nn(-c3ccccc3)cc2C(=O)NCC(c2ccco2)N2CCCC2)c1 (stereo unspecified),/,4.7,-117.3,0.3,/,13.1
O=c1cc(N=Nc2ccc(Cl)cc2)[nH]c(=O)[nH]1,69.7*,-3.5,/,7.5,6.4,/
O=[N+]([O-])c1ccc(C2CC(c3ccccc3)=Nc3ccccc3S2)cc1 (stereo unspecified),31.8*,-15.5,15.6,15.0,-1.7,2.4
CCN1C[C@@H]2[C@@H]3C(=O)N(C)C(=O)[C@@H]3[C@](CC)(C(=O)OC)N2C1=NCc1ccccc1,/,/,/,5.8,/,/
Cc1ccc(NC(=O)C(=O)NN=C2CCCC2)cc1C,10.2,-0.6,10.1,7.4,-12.7,-3.7
O=C(CC1Sc2ncnn2C1=O)Nc1ccc(Br)cc1 (stereo unspecified),37.3*,-5.2,-8.7,3.5,-11.8,0.3
CCOC(=O)CSc1nc(C)c(C(C)=O)cc1C(N)=O,17.1,18.5,-6.9,0.7,13.2,0.0
Cc1ccc(NC(=O)/C(=C\c2ccc([N+](=O)[O-])cc2)NC(=O)c2ccccc2)cc1,-2.4,6.2,12.5,-18.1,-6.3,-14.3
COc1ccc2nc(NC(=O)c3cccs3)sc2c1,-2.6,-9.0,1.2,-15.7,5.3,9.9
CC(Cc1ccccc1)N/C=C1\CC(=O)NC1=O (stereo unspecified),0.0,-9.8,-3.2,-8.7,8.4,-1.5
CC(C)CCn1c(=O)c2ccccc2n2c(=S)[nH]nc12,28.9*,-8.3,18.1,12.2,12.0,-1.7
CC1CCN(S(=O)(=O)c2ccc(NC(=O)CCN3C(=O)C4CC=CCC4C3=O)cc2)CC1 (stereo unspecified),/,17.2,15.7,3.5,/,2.1
C=CCOc1ccccc1CN(CCc1ccccc1)C(=O)c1cccc(S(C)(=O)=O)c1,-8.0,3.3,24.0,3.9,-3.6,-4.0
CC(C)c1ccc(C(=O)CSc2ncn[nH]2)cc1,25.4,-7.2,1.3,27.8,-7.8,-0.5
SMILES,M18AAP inhibitor,ZTA counter,Apaf-1 inh,PfGluPho inh,EBNA-1 inhibitor,UBC13 inh
COc1ccc(NS(=O)(=O)c2cccc(C(=O)NNC(=O)NCCCl)c2)cc1,12.5,-17.9,-2.2,-0.5,-0.6,-1.9
NC(=O)CSc1ccc(-c2ccc(F)cc2)nn1,-2.4,-3.7,-7.6,15.7,-8.8,1.7
O=C(CCO)c1ccc(O)cc1,56.1*,1.9,-22.5,-0.8,5.4,4.2
CC(C)N=c1cc2n(-c3ccc(Cl)cc3)c3ccccc3nc-2cc1Nc1ccc(Cl)cc1,/,-21.8,68.2*,18.1,3.0,-74.1
CC(=O)NN1C(=O)c2ccccc2NC1c1ccccn1 (stereo unspecified),39.8*,-6.2,-9.3,-4.1,-3.4,-1.8
CNC(=O)c1c(NC(=O)c2ccc(S(=O)(=O)N3CCCC3)cc2)sc2c1CCN(C(C)C)C2,31.7*,2.9,17.5,/,2.7,-13.5
CC(=O)c1ccc(Sc2ccccc2N)c([N+](=O)[O-])c1,-1.2,-4.1,6.8,10.3,-1.5,-2.2
CCCCCCCCCCn1c2c(c(=N)c3c1CCC3)CCC2,-6.8,-7.5,73.9*,-2.8,-1.5,61.9*
C#CCOCCOCCOCCNc1nc(N2CCN(C(=O)CCCCCCCCCCNC(=O)[C@H]([C@@H](C)CC)n3cc(CCCCN=C(N)N)nn3)CC2)nc(N2CCN(C(=O)CCCCCCCCCCNC(=O)[C@H](CCCN=C(N)N)n3cc(C[C@@H](C)CC)nn3)CC2)n1,/,136.8*,45.6*,/,1.6,128.9*
CCOC(=O)N1CCN(C2=C(NS(=O)(=O)c3ccc(C)cc3)C(=O)c3ccccc3C2=O)CC1,31.1*,11.1,86.2*,-3.1,0.9,-89.2
CC(=O)c1ccc(O)c(CSc2nncn2C)c1,-0.6,8.9,-25.9,20.7,-3.2,5.4
CCOc1cc(/C=C2\CN(CC)C/C(=C\c3ccc(O)c(OCC)c3)C2=O)ccc1O,29.1*,10.6,11.8,12.2,8.4,-71.6
COc1ccc(S(=O)(=O)N2CCN(C(=O)CCCN3C(=O)NC4(CCCC4)C3=O)CC2)cc1,/,/,-5.8,6.8,/,-1.1
Cc1ccc(NC(=O)C2=C(O)c3sccc3N(C)S2(=O)=O)cc1,-6.9,-4.5,8.7,-18.3,-4.9,-5.2
O=C(Nc1ccc(F)cc1)C1=CC(=O)N2CCN=C2S1,29.3*,-11.0,-2.1,/,6.3,15.6
O=C(CCC(=O)Nc1nnc(C2CCCCC2)s1)Nc1ccc(F)cc1,29.2*,2.1,6.3,0.3,-2.9,-7.6
CCOC(=O)CNC(=O)CSc1nc(-c2ccccc2)ns1,28.3*,3.0,-6.4,30.8,7.3,-4.7
Cc1nc2ccccn2c1-c1csc(Nc2cccc(C(=O)O)c2)n1,30.7*,-8.9,1.5,21.2,0.1,6.0
CCOCCOC(=O)Cn1cnc2scc(-c3ccc(C)cc3)c2c1=O,-3.1,7.6,-1.3,18.8,14.2,-1.8
CCCCCCCC(=O)N1CCN(c2cc3c(cc2F)c(=O)c(C(=O)O)cn3CC)CC1,-5.3,/,32.2,-14.1,/,40.2
O=C(COC(=O)c1ccccc1Sc1ccc(C(F)(F)F)cc1[N+](=O)[O-])NC(=O)NC1CCCC1,-7.8,-5.1,40.4*,18.6,11.1,-8.9
C#CCOCCOCCOCCNc1nc(N2CCN(C(=O)CCCCCCCCCCNC(=O)[C@H](CO)n3cc(CCCCCN)nn3)CC2)nc(N2CCN(C(=O)CCCCCCCCCCNC(=O)[C@H](CCCN=C(N)N)n3cc(C[C@@H](C)CC)nn3)CC2)n1,/,105.3*,60.9*,/,12.8,128.6*
Cc1ccc(/C=N/Nc2ccc3c(C(F)(F)F)cc(C(F)(F)F)nc3n2)cc1,17.5,13.5,8.4,4.1,0.7,-8.7
O=S(=O)(c1ccc2nc(-c3ccco3)c(-c3ccco3)nc2c1)N1CCOCC1,20.6,-7.9,77.3*,53.8,-4.5,-34.6
